# Shown are actives, neighbours in structure and some others; about 8.9% of the full set was active somewhere.
# Dynein transport: dynein cargo transport inhibition; 3617.4 mouse cells, GR-EGFP nuclear translocation imaging; test concentration mostly 20 µM; stimulated with dexamethasone, 1 µM; hits give low values; z-score, hits read low; 220,000 compounds, 0.47% hits;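 active = plate z-score of nuclear minus cytoplasmic receptor signal below a set negative limit, without overly bright fluorescence or cell loss, cut at about -3.5 in these data, passing the limit was not always enough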;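 also: z-score of nuclear minus cytoplasmic ring GR-EGFP intensity difference per well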
#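 medium = tetracycline-free induction medium containing charcoal-stripped FBS | also added = 1.0 µM final dexamethasone stimulus | schedule = 48 h induction, 1 h compound, 30 min dex at 37 °C | technique = fixed, Hoechst-stained cells imaged at 10x for EGFP | measure = GR-EGFP nuclear translocation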
# Lmaj promast: inhibitors of Leishmania major promastigote growth. Leishmania major promastigotes, resazurin fluorescence viability. inhibition, % at 10 µM. 200,000 compounds, 9% hits; in the data active = inhibition above about 50%;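 also: promastigotes grown with compound for 44 hours at 28 °C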
# b-catenin transl: alters nuclear translocation of beta-catenin in HeLa cells. immunofluorescence imaging. 190,000 compounds, 0.3% hits. nuclear translocation activity, % at 5 µM. AID 1665;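 active = nuclear translocation activity above 50% at 5 µM, with a well cell count of 50 or more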;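 also: per-cell ratio of nuclear to cytoplasmic median beta-catenin stain intensity; plate controls were DMSO negative control for no effect and GSK-3 inhibitor IX positive control for full effect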
#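 Test system: human HeLa cells, endogenous beta-catenin. Times: 24 h compound exposure, 37°C. Measured by: beta-catenin immunofluorescence imaging with DAPI.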
# MT stabilizer: stabilizes microtubules in HeLa cells | AID 2205 | 200,000 compounds, 0.83% hits | % tubulin-high responders, % at 10 µM | HeLa tubulin immunostaining HCS, 24 h; share of cells brighter than vehicle mean+2SD;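 active = plate Z-score above 3 for both tubulin-high and condensed-nucleus cell shares, with cell loss under 80%, at 10 µM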;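 also: anti alpha tubulin signal scored within the nucleus-defined area of each cell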
# HSV augment: increases HSV replication in cells | HSV replication augmentation in cells, fold increase | AID 1956 | 220,000 compounds, 0.005% hits | maximum fold increase; in the data active = maximum fold increase above about 1.5; tested in PC3 cells
# An asterisk follows results filed as active; i = inactive; . = not tested or not shown.
SMILES,Dynein transport,Lmaj promast,b-catenin transl,MT stabilizer,HSV augment
Cc1cc(=O)[nH]c(N/N=C/CCc2ccccc2)n1,-0.224,-5.1,-2.1,3.4,.
COc1ccc(C(C(=O)NC(C)(C)C)N(Cc2ccco2)C(=O)CCC(=O)Nc2cc(C)on2)cc1 (stereo not given),-0.84,87.2*,-3.9,2.1,i
Cn1nc(C(F)(F)F)c(CN2CC(C)(C)C2=O)c1N1CCOCC1,1.95,-3.5,-1.3,3.6,i
COc1cc(/C=N/NC(=O)c2nc(-c3ccccc3)n(-c3ccccc3)n2)ccc1O,0.899,-4.0,-1.1,2.8,i
N#CC(C(=O)NC1CCCCC1)=C1CCCCC1,-0.732,-4.8,2.7,4.7,i
COc1ccc(OC)c(N=c2ssnc2Cl)c1,-4.74*,17.9,-0.3,3.8,i
O=C(Cn1cnc([N+](=O)[O-])n1)N/N=C/c1cccc(Cl)c1,1.5,63.4*,-1.4,2.2,i
O=[N+]([O-])c1cccc(/C=C/c2nc3ccc([N+](=O)[O-])cc3[nH]2)c1,0.794,54.8*,-3.4,1.5,i
O=C1N[C@@H](Cc2ccccc2)[C@@H](c2ccco2)O1,-1.05,.,-1.4,.,i
Cc1c(C)n(Cc2ccccc2)c2ccc(C(=O)OCCN(C)C)cc12,-1.12,100.2*,-1.5,3.2,i
COc1ccccc1C1(O)CCN(C(=O)c2cccs2)CC1,0.293,-4.6,1.6,3.3,.
O=C(/C=C/c1ccc(Br)cc1)NC1CCCCCC1,-0.206,-4.0,-0.4,0.3,i
CCn1ncc(/C=N\NC(=O)c2cc(-c3ccc(C)cc3C)nc3ccccc23)c1C,-0.433,29.8,-2.6,44.2*,i
O=C1/C(=C/c2ccc([N+](=O)[O-])cc2)C=C(c2ccccc2)N1c1ccc(O)cc1,-1.12,99.9*,4.4,2.5,i
COCCNC(=O)C1CCN(S(=O)(=O)c2c(C)noc2/C=C/c2cccs2)CC1,-0.839,.,-0.8,.,i
COC(=O)c1cc(S(=O)(=O)Nc2cccc(S(N)(=O)=O)c2)oc1C,0.656,.,0.3,.,i
CC(=O)c1ccc(N2CCN(C(=S)Nc3cccc(Cl)c3)CC2)cc1,1.48,56.6*,.,3.2,i
CCCCOc1ccc(N=Nc2ccc(N)nc2N)cn1,-0.467,.,0.4,.,i
Cn1ccnc1Sc1ccc(C(N)=O)cc1[N+](=O)[O-],-0.454,-4.5,-5.4,6.8,i
CCOc1ccc(OC(=O)C(CCS(C)(=O)=O)N2C(=O)c3ccccc3C2=O)cc1 (stereo not given),0.751,71.6*,.,1.3,i
O=C(N/N=C/c1ccccc1[N+](=O)[O-])c1ccc2c(c1)OCCO2,-0.337,.,0.3,.,i
NC(=S)NC1CCS(=O)(=O)C1 (stereo not given),-0.161,-2.6,-0.7,2.3,i
CCn1c(CSCc2ccc(F)cc2)nnc1SCC(=O)N1CCN(c2ccccc2)CC1,-0.355,63.4*,4.3,2.0,i
Cc1ccc2ncccc2c1[N+](=O)[O-],0.362,31.8,0.5,4.1,i
Cc1cc(C(=O)Nc2nc(-c3ccccn3)cs2)ccc1[N+](=O)[O-],1.2,100.4*,1.9,7.8,i
SMILES,Dynein transport,Lmaj promast,b-catenin transl,MT stabilizer,HSV augment
Cc1ccc(SC(C)C(=O)Nc2ccncc2)cc1 (stereo not given),-0.0231,92.7*,1.7,0.9,i
CC(C)NCC(O)Cn1c2c(c3ccccc31)CCc1c-2cnn1-c1ccccc1 (stereo not given),0.816,100.5*,-3.0,49.7,i
O=C(COc1ccccc1-c1ccccc1)N/N=C/c1ccc2ccccc2c1,0.422,40.6,131.0*,4.9,i
CCOc1cc(C2Nc3cccc4cccc(c34)N2)ccc1O,-2.9,9.2,.,2.8,i
COc1ccc(CN(C#N)c2nc(SC)nc(N(C)C)n2)cc1,1.8,42.0,-7.3,3.2,i
COc1ccc(CCNC(=O)c2cc(C(=O)c3cc(C)ccc3O)cn(CCc3ccc(OC)cc3)c2=O)cc1,-0.696,95.6*,-0.4,2.1,i
COc1cccc(C(=O)OC2CCN(C)CC2)c1,1.17,1.5,0.7,1.5,i
CCOC(=O)N1CCC(N2CC34C=CC(O3)C(C(=O)Nc3ccc(F)cc3)C4C2=O)CC1 (stereo not given),2.39,14.2,-2.3,3.7,i
Cc1nn(Cc2ccc(Cl)cc2)c(C)c1NC(=O)C(c1ccccc1)c1ccccc1,0.872,99.4*,0.4,2.2,i
